Values after ≈ are worked out from the molar mass of the structure shown.
test system: not listed separately; experiment: Permeability across basolateral to apical side in human Caco2 cells incubated for 1 hr at 37 degC by HPLC-MS/MS method; type: ADME, cell-based; details: Caco-2

In order of falling Papp B→A at 1 h:
1. O=C1c2cc(F)ccc2-n2c1nc1ccccc1c2=O  29.9 ×10⁻⁶ cm/s
2. O=C1c2cc(Cl)ccc2-n2c1nc1cc(F)ccc1c2=O  12.7 ×10⁻⁶ cm/s
3. O=C1c2cc(Br)ccc2-n2c1nc1ccccc1c2=O  7.6 ×10⁻⁶ cm/s
4. O=C1c2cc(OC(F)(F)F)ccc2-n2c1nc1ccccc1c2=O  5.8 ×10⁻⁶ cm/s
5. O=C1c2cc(Cl)ccc2-n2c1nc1ccc(F)cc1c2=O  2.1 ×10⁻⁶ cm/s

test system: Mycobacterium tuberculosis; experiment: Antitubercular activity against Mycobacterium tuberculosis H37Rv incubated at 37 degC for 7 days by microplate alamar blue assay; type: functional; details: not given
Method in brief: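 Mtb H37Rv was grown in 7H9 broth with glycerol, Casitone, 10% OADC and 0.05% Tween 80 to OD600 0.4. Compounds were 2-fold serially diluted from DMSO stocks in 7H9, and wells were inoculated at 2 × 10⁵ CFU/mL. After 7 days at 37 °C, Alamar Blue was added and read after a further 24 h. MIC was the lowest concentration preventing the blue-to-pink change.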

In order of falling MBC90:
1. CCN(CCN(C)C)c1ccc2nc3n(c(=O)c2c1)-c1ccc(Cl)cc1C3=O  4 µg/mL (≈ 10.1 µM)
2. O=C1c2cc(F)ccc2-n2c1nc1ncccc1c2=O  1 µg/mL (≈ 3.74 µM)
3. CCOC(=O)c1ccc2c(c1)C(=O)c1nc3c(OC)cccc3c(=O)n1-2  1 µg/mL (≈ 2.85 µM)
4. O=C1c2cc(Cl)ccc2-n2c1nc1cc(F)ccc1c2=O  0.25 µg/mL (≈ 0.831 µM)
5. O=C1c2cc(OC(F)(F)F)ccc2-n2c1nc1ccncc1c2=O  0.125 µg/mL (≈ 0.375 µM)

In the case of `Cl.O=C1c2ccc(N3CCNCC3)cc2-n2c1nc1ccccc1c2=O`, the MBC90 was >16 µg/mL.
In the case of `O=C1c2ccc(N3CCNCC3)cc2-n2c1nc1ccccc1c2=O`, the MBC90 was >2 µg/mL.

same assay, conditions: Mycobacterium tuberculosis, H37Rv, 168 h

In order of rising MIC:
1. O=C1c2cc(OC(F)(F)F)ccc2-n2c1nc1ccncc1c2=O  0.063 µg/mL (≈ 0.189 µM)
2. O=C1c2cc(F)ccc2-n2c1nc1ccccc1c2=O  0.125 µg/mL (≈ 0.47 µM)
3. O=C1c2cc(OC(F)(F)F)ccc2-n2c1nc1ccccc1c2=O  0.125 µg/mL (≈ 0.376 µM)
4. CCOC(=O)c1ccc2c(c1)C(=O)c1nc3c(OC)cccc3c(=O)n1-2  0.125 µg/mL (≈ 0.357 µM)
5. O=C1c2cc(Br)ccc2-n2c1nc1ccccc1c2=O  0.125 µg/mL (≈ 0.382 µM)
6. O=C1c2cc(Cl)ccc2-n2c1nc1ccc(F)cc1c2=O  0.156 µg/mL (≈ 0.519 µM)
7. O=C1c2ccc(N3CCNCC3)cc2-n2c1nc1ccccc1c2=O  0.5 µg/mL (≈ 1.5 µM)
8. O=C1c2cc(Cl)ccc2-n2c1nc1cc(F)ccc1c2=O  0.5 µg/mL (≈ 1.66 µM)
9. O=C1c2cc(F)ccc2-n2c1nc1ncccc1c2=O  1 µg/mL (≈ 3.74 µM)
10. Cl.O=C1c2ccc(N3CCNCC3)cc2-n2c1nc1ccccc1c2=O  8 µg/mL
11. CCN(CCN(C)C)c1ccc2nc3n(c(=O)c2c1)-c1ccc(Cl)cc1C3=O  16 µg/mL (≈ 40.3 µM)

test system: not listed separately; experiment: Permeability across apical to basolateral side in human Caco2 cells incubated for 1 hr at 37 degC by HPLC-MS/MS method; type: ADME, cell-based; details: Caco-2
Method in brief: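 TC7 (Caco-2 subclone) monolayer; 10 μM compound in 1% DMSO in HBSS-MES pH 6.5 on apical donor side, basolateral receiver pH 7.4; shaken 1 h at 37 °C; receiver sampled, HPLC-MS/MS; duplicate means.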

In order of falling Papp A→B at 1 h:
1. O=C1c2cc(F)ccc2-n2c1nc1ccccc1c2=O  66.6 ×10⁻⁶ cm/s
2. O=C1c2cc(Cl)ccc2-n2c1nc1cc(F)ccc1c2=O  28.5 ×10⁻⁶ cm/s
3. O=C1c2cc(Br)ccc2-n2c1nc1ccccc1c2=O  23.8 ×10⁻⁶ cm/s
4. O=C1c2cc(OC(F)(F)F)ccc2-n2c1nc1ccccc1c2=O  22 ×10⁻⁶ cm/s
5. O=C1c2cc(Cl)ccc2-n2c1nc1ccc(F)cc1c2=O  2.2 ×10⁻⁶ cm/s

test system: not listed separately; experiment: Metabolic stability in human liver microsomes assessed as parent compound remaining at 1 uM incubated for 1 hr by HPLC-MS/MS method; type: ADME, Microsome; details: read-out: Stability
Method in brief: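 Pooled mixed-gender human liver microsomes (0.3 mg/mL protein), 1 μM compound with NADP-regenerating system in phosphate buffer pH 7.4, 1 h at 37 °C; parent measured at start and end by HPLC-MS/MS; duplicate means.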

In order of falling remaining at 1 h, 1 µM:
1. O=C1c2cc(Cl)ccc2-n2c1nc1cc(F)ccc1c2=O  91%
2. O=C1c2cc(Cl)ccc2-n2c1nc1ccc(F)cc1c2=O  63%
3. O=C1c2cc(OC(F)(F)F)ccc2-n2c1nc1ccccc1c2=O  59%
4. O=C1c2cc(Br)ccc2-n2c1nc1ccccc1c2=O  59%
5. O=C1c2cc(F)ccc2-n2c1nc1ccccc1c2=O  46%

test system: Mycobacterium tuberculosis; experiment: Antitubercular activity against non-replicating Mycobacterium tuberculosis H37Rv incubated for 10 days by LORA method; type: functional; details: 240 h
Method in brief: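 H37Rv carrying pFCA-luxAB was adapted to low oxygen by gradual self-depletion in a sealed, slowly stirred flask. It was then exposed to compounds for 10 days under anaerobic conditions. Cultures recovered for 28 h in ambient oxygen before n-decanal substrate was added and luminescence read. MIC was the lowest concentration giving a 90% reduction in luminescence versus untreated controls.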

`O=C1c2cc(F)ccc2-n2c1nc1ccccc1c2=O` and `O=C1c2cc(Br)ccc2-n2c1nc1ccccc1c2=O` cannot be ordered by MIC90: > 50 µg/mL for the first, > 50 µg/mL for the second.

Compared with `O=C1c2cc(OC(F)(F)F)ccc2-n2c1nc1ccncc1c2=O`, `O=C1c2cc(OC(F)(F)F)ccc2-n2c1nc1ccccc1c2=O` is higher in MIC90: 0.64 µg/mL (≈ 1.92 µM) for the first, > 50 µg/mL for the second.

`O=C1c2cc(Cl)ccc2-n2c1nc1ccc(F)cc1c2=O` and `O=C1c2cc(Cl)ccc2-n2c1nc1cc(F)ccc1c2=O` cannot be ordered by MIC90: > 50 µg/mL for the first, > 50 µg/mL for the second.

test system: not listed separately; experiment: Efflux ratio in human Caco2 cells incubated for 1 hr at 37 degC by HPLC-MS/MS method; type: ADME, cell-based; details: Caco-2

`O=C1c2cc(F)ccc2-n2c1nc1ccccc1c2=O` and `O=C1c2cc(Br)ccc2-n2c1nc1ccccc1c2=O` cannot be ordered by efflux ratio at 1 h: > 1 for the first, > 1 for the second.

`O=C1c2cc(OC(F)(F)F)ccc2-n2c1nc1ccccc1c2=O` and `O=C1c2cc(Cl)ccc2-n2c1nc1cc(F)ccc1c2=O` cannot be ordered by efflux ratio at 1 h: > 1 for the first, > 1 for the second.

test system: not listed separately; experiment: Solubility in simulated intestinal fluid at pH 7.6 by HPLC method; type: physicochemical; details: not given
Method in brief: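 Simulated intestinal fluid medium; each analogue 200 μM final in 2% DMSO, shaken 24 h at room temperature, then HPLC with photodiode array read at 230 nm; duplicate, means given.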

In order of rising solubility:
1. O=C1c2cc(Cl)ccc2-n2c1nc1cc(F)ccc1c2=O  10.3 µM (≈ 3.1 µg/mL)
2. O=C1c2cc(F)ccc2-n2c1nc1ccccc1c2=O  18.8 µM (≈ 5.01 µg/mL)
3. O=C1c2cc(Cl)ccc2-n2c1nc1ccc(F)cc1c2=O  29.8 µM (≈ 8.96 µg/mL)
4. O=C1c2cc(OC(F)(F)F)ccc2-n2c1nc1ccccc1c2=O  31.3 µM (≈ 10.4 µg/mL)
5. O=C1c2cc(Br)ccc2-n2c1nc1ccccc1c2=O  92.9 µM (≈ 30.4 µg/mL)

test system: not listed separately; experiment: Aqueous solubility in PBS buffer at pH 7.4 by HPLC method; type: physicochemical; details: PBS buffer, read-out: solubility
Method in brief: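 Compound at 200 μM final in 2% DMSO in PBS pH 7.4, shaken 24 h at room temperature; quantified by HPLC with photodiode array detection at 230 nm; duplicate, mean reported.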

In order of rising solubility:
1. O=C1c2cc(OC(F)(F)F)ccc2-n2c1nc1ccccc1c2=O  1 µM (≈ 0.332 µg/mL)
2. O=C1c2cc(Cl)ccc2-n2c1nc1cc(F)ccc1c2=O  1.1 µM (≈ 0.331 µg/mL)
3. O=C1c2cc(Br)ccc2-n2c1nc1ccccc1c2=O  2.6 µM (≈ 0.851 µg/mL)
4. O=C1c2cc(F)ccc2-n2c1nc1ccccc1c2=O  4.9 µM (≈ 1.3 µg/mL)

test system: Mycobacterium tuberculosis; experiment: Antitubercular activity against Mycobacterium tuberculosis H37Rv incubated at 37 degC for 14 days in presence of 40% human serum by microplate alamar blue assay; type: functional; details: 336 h
Method in brief: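 This is the MABA run in 7H9 broth containing 40% human serum. Compounds were 2-fold serially diluted, and wells were inoculated with H37Rv at 2 × 10⁵ CFU/mL. Incubation was at 37 °C for 14 days, then Alamar Blue was added. MIC was the lowest concentration preventing the blue-to-pink colour change.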

`O=C1c2cc(F)ccc2-n2c1nc1ccccc1c2=O` and `O=C1c2cc(Br)ccc2-n2c1nc1ccccc1c2=O` are the same in MIC: 0.5 µg/mL for the first, 0.5 µg/mL for the second.

First: O=C1c2cc(F)ccc2-n2c1nc1ncccc1c2=O
Second: O=C1c2cc(Cl)ccc2-n2c1nc1ccc(F)cc1c2=O
The MIC of the first is 6.4-fold higher: 2 µg/mL for the first, 0.312 µg/mL for the second.

`O=C1c2cc(OC(F)(F)F)ccc2-n2c1nc1ccncc1c2=O` and `O=C1c2cc(OC(F)(F)F)ccc2-n2c1nc1ccccc1c2=O` are the same in MIC: 0.5 µg/mL for the first, 0.5 µg/mL for the second.

First: CCOC(=O)c1ccc2c(c1)C(=O)c1nc3c(OC)cccc3c(=O)n1-2
Second: O=C1c2cc(Cl)ccc2-n2c1nc1cc(F)ccc1c2=O
The MIC of the first is 8-fold higher: 4 µg/mL for the first, 0.5 µg/mL for the second.

`Cl.O=C1c2ccc(N3CCNCC3)cc2-n2c1nc1ccccc1c2=O` and `O=C1c2ccc(N3CCNCC3)cc2-n2c1nc1ccccc1c2=O` cannot be ordered by MIC: 8 µg/mL for the first, > 2 µg/mL for the second.

`CCN(CCN(C)C)c1ccc2nc3n(c(=O)c2c1)-c1ccc(Cl)cc1C3=O` gave an MIC of 16 µg/mL.

test system: Vero; experiment: Cytotoxicity against african green monkey Vero cells; type: cell-based, Chlorocebus sabaeus; details: Chlorocebus sabaeus, Vero; read-out: IC50

Going from `O=C1c2cc(F)ccc2-n2c1nc1ccccc1c2=O` to `O=C1c2cc(Br)ccc2-n2c1nc1ccccc1c2=O`, the IC50 falls from > 50 µg/mL to 35 µg/mL (≈ 107 µM).

Compared with `O=C1c2cc(F)ccc2-n2c1nc1ncccc1c2=O`, `O=C1c2cc(Cl)ccc2-n2c1nc1ccc(F)cc1c2=O` is 78-fold higher in IC50: 0.3 µg/mL (≈ 1.12 µM) for the first, 23.5 µg/mL (≈ 78.2 µM) for the second.

Compared with `O=C1c2cc(OC(F)(F)F)ccc2-n2c1nc1ccncc1c2=O`, `O=C1c2cc(OC(F)(F)F)ccc2-n2c1nc1ccccc1c2=O` is higher in IC50: 5.7 µg/mL (≈ 17.1 µM) for the first, > 50 µg/mL for the second.

First: CCOC(=O)c1ccc2c(c1)C(=O)c1nc3c(OC)cccc3c(=O)n1-2
Second: O=C1c2cc(Cl)ccc2-n2c1nc1cc(F)ccc1c2=O
The IC50 of the first is lower: 16 µg/mL (≈ 45.7 µM) for the first, > 50 µg/mL for the second.

`Cl.O=C1c2ccc(N3CCNCC3)cc2-n2c1nc1ccccc1c2=O` and `O=C1c2ccc(N3CCNCC3)cc2-n2c1nc1ccccc1c2=O` cannot be ordered by IC50: 16 µg/mL for the first, > 2 µg/mL for the second.

For `CCN(CCN(C)C)c1ccc2nc3n(c(=O)c2c1)-c1ccc(Cl)cc1C3=O`, the IC50 was 32 µg/mL (≈ 80.6 µM).

test system: not listed separately; experiment: Solubility in simulated gastric fluid at pH 1.5 by HPLC method; type: physicochemical; details: not given
Method in brief: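 Compound at 200 μM final in 2% DMSO in simulated gastric fluid, shaken 24 h at room temperature; HPLC-photodiode array detection at 230 nm; duplicate means.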

In order of falling solubility:
1. O=C1c2cc(F)ccc2-n2c1nc1ccccc1c2=O  8.5 µM (≈ 2.26 µg/mL)
2. O=C1c2cc(Cl)ccc2-n2c1nc1cc(F)ccc1c2=O  2.5 µM (≈ 0.752 µg/mL)
3. O=C1c2cc(Br)ccc2-n2c1nc1ccccc1c2=O  2.3 µM (≈ 0.752 µg/mL)
4. O=C1c2cc(OC(F)(F)F)ccc2-n2c1nc1ccccc1c2=O  1.5 µM (≈ 0.498 µg/mL)
